Screening data: PubChem, NMMLSC
Rows were chosen to be rich in hits. Some 2.5% of all compounds tested hit in one or more screens of this group.
ABCG2 inh: human ABCG2 inhibition, ABCB1 as counter-screen; Q9UNQ0; IgMXP3 cells, JC-1 efflux, flow cytometry; inhibition, % at 6.6 µM; 190,000 compounds, 0.1% hits; AID 1325;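 active = inhibition above 80%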;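 note: 0% = DMSO and 100% = nicardipine control wells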
Target sequence (Q9UNQ0 whole entry, looked up): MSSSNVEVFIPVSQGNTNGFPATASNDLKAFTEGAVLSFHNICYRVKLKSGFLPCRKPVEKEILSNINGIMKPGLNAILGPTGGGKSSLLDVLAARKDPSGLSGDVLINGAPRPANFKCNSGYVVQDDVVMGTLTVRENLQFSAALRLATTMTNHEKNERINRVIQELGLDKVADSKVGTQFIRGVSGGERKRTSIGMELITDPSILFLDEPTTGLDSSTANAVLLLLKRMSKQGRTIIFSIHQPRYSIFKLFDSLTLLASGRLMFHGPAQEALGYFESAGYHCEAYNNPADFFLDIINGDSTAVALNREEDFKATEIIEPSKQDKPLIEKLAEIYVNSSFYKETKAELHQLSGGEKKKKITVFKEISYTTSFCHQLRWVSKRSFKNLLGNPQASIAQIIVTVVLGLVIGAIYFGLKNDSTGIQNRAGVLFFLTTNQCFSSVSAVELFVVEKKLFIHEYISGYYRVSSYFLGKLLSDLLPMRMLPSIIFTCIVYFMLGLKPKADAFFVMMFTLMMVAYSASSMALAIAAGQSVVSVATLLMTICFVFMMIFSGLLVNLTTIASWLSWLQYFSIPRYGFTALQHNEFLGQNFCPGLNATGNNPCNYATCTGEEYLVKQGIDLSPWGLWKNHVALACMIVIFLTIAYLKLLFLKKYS
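material = IgMXP3 (ABCG2) plus far-red-tagged CCRF-Adr (ABCB1) cells | amount = 3 million cells/mL, equal mix of both lines | also added = JC-1 transporter substrate | dosing = one concentration, 6.6 µM final | schedule = 10 min at 25 °C | measured by = flow cytometric JC-1 green MFI at 530 nm | read-out basis = percent efflux inhibition, scaled nicardipine 100% to DMSO 0%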
MEKK2mut PB1 HTS: signal of MEK5 binding to mutant human MEKK2 PB1 domain; bead flow cytometry, Alexa488-MEK5 binding to MEKK2 mutant; percent response, % at 10 µM; 290,000 compounds, 0.35% hits; AID 1530; in the data active = percent response above about 24%, passing the limit was not always enough
Efflux pump mplx: blocks antifungal efflux pumps in multiplex yeast assay; S. cerevisiae Candida pump triplex, Nile Red efflux; inhibition, % at 10 µM; 330,000 compounds, 0.44% hits;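 active = plate passing quality check with inhibition over a set limit, or well fluorescence over plate mean plus 4 SD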;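 note: Nile Red retained in pooled yeast measured as flow cytometry median fluorescence; 0% = buffer negative control and 100% = Enniatin B positive control; higher means more Nile Red kept so more efflux inhibition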
MEKK2 WT-MEK5: raises or lowers MEK5 binding to wildtype human MEKK2 PB1 domain. bead flow cytometry, Alexa488-MEK5 binding to MEKK2 WT; actives lie on both sides. 290,000 compounds, 1.1% hits. Q9Y2U5. binding response (% of control), % at 10 µM; in the data active = binding response below about 67% or above about 130%
ABCB1 block: inhibitors of human ABCB1 transporter, ABCG2 counter-screen. P08183. CCRF-Adr cells, JC-1 efflux, flow cytometry. inhibition, % at 6.6 µM. 190,000 compounds, 0.067% hits; in the data active = inhibition above about 40%;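 note: 0% = vehicle and 100% = reference inhibitor; higher value means more JC-1 retained so stronger ABCB1 efflux block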
MEKK3 PB1 HTS: MEKK3-MEK5 PB1 interaction, increase or decrease; bead-based flow cytometry, Alexa488-MEK5 binding to MEKK3; actives lie on both sides; 0 = blocked by unlabeled MEK5, 100 = vehicle; binding response (% of control), % at 10 µM; 290,000 compounds, 1.4% hits; AID 1529;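 active = binding response more than 3 SD above or below the average of its plate-row segment, actives on both sides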;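 note: Alexa488 bead fluorescence after subtracting the streptavidin-only scavenger bead signal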
MEKK2wt confirm: raises or lowers MEK5 binding to wildtype human MEKK2, retest | shares compounds with MEKK3 PB1 HTS | bead flow cytometry, Alexa488-MEK5 binding to MEKK2 WT; actives lie on both sides | binding response (% of control), % at 10 µM | 5,900 compounds, 2.4% hits | AID 1892; in the data active = binding response below about 16% or above about 210%; inactive = in between
MEKK2mut confirm: signal of MEK5 binding to mutant human MEKK2, retest; shares compounds with MEKK3 PB1 HTS; bead flow cytometry, Alexa488-MEK5 binding to MEKK2 mutant; percent response, % at 10 µM; 5,900 compounds, 2% hits; AID 1893; in the data active = percent response mostly above about 71%, no sharp cut-off; inactive = mostly below about 38%;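 note: higher means compound restores mutant binding toward wildtype level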
MEKK3 confirm: confirmation of inhibitors of MEK5 binding to human MEKK3 | shares compounds with MEKK3 PB1 HTS | bead flow cytometry, Alexa488-MEK5 binding to MEKK3; stronger effect = lower value | binding response (% of control), % at 10 µM | 5,900 compounds, 1.8% hits | AID 1894;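 active = binding response below 72% of control, or above a set upper limit, though filed actives all read lower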;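 note: 100% = DMSO only wells and 0% = binding blocked by excess unlabeled MEK5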
Numbers without * were called inactive; . = no result given; [ ] = dose if it differs, or a comment.

SMILES	ABCG2 inh	MEKK2mut PB1 HTS	Efflux pump mplx	MEKK2 WT-MEK5	ABCB1 block	MEKK3 PB1 HTS	MEKK2wt confirm	MEKK2mut confirm	MEKK3 confirm
O=C(NCCCN1CCCCCC1)c1ccc(CS(=O)(=O)Cc2ccccc2F)o1	13.5	28.0*	.	200.0*	0.4	83.0	179.0	41.0	75.0
CCOC(=O)C(NC(=O)c1ccccc1)(OCc1ccc(F)cc1)C(F)(F)F (stereo not drawn)	3.8	1.0	0.4	106.0	1.4	128.0*	102.0	0.0	103.0
O=C(NCc1ccccc1)C(c1ccco1)N(C(=O)c1ccccn1)c1ccccc1 (stereo not drawn)	.	0.0	0.0	104.0	.	101.0	.	.	.
Cc1cn(-c2cc(NC(=O)c3ccc(C)c(NC(=O)c4cccc(-c5cn[nH]c(=O)c5)c4)c3)cc(C(F)(F)F)c2)cn1	.	-1.0	-0.1	106.0	.	103.0	.	.	.
C=CCc1ccc(OCCOc2ccc(/C=N/n3cnnc3)cc2OCC)c(OC)c1	6.3	27.0*	0.0	116.0	0.8	111.0	101.0	-7.0	104.0
CN(C)S(=O)(=O)c1cccc(NC(=O)c2n[nH]c(=O)c3ccccc23)c1	8.8	5.0	0.3	104.0	-0.3	99.0	.	.	.
O=[N+]([O-])c1ccc(N/N=C/c2ccccc2O)cc1	.	2.0	0.2	102.0	.	104.0	.	.	.
COCC1CCN(C(=O)CCc2nnc(C3(c4ccc(Cl)cc4)CCC3)o2)CC1	.	-7.0	0.3	99.0	.	98.0	.	.	.
COc1ccc(C(=O)NCC(=O)N/N=C/c2cccc(OC(=O)c3ccco3)c2)cc1OC	-0.6	8.0	0.1	102.0	0.0	104.0	.	.	.
CCCCCCOc1ccc(NC(=O)CC2C(=O)N(CC)C(=S)N2Cc2ccco2)cc1 (stereo not drawn)	1.1	3.0	0.4	141.0*	0.7	110.0	111.0	3.0	107.0
CC(C(=O)NCCCc1ccccc1)c1ccc([N+](=O)[O-])cc1 (stereo not drawn)	16.0	5.0	0.0	104.0	3.5	104.0	.	.	.
Cn1nc2c3cc(F)ccc3n(Cc3ccc(F)cc3)cc-2c1=O	.	12.0	-0.2	109.0	.	107.0	.	.	.
CCC(C)[C@H](N)c1cn([C@@H](Cc2cc3ccccc3[nH]2)C(=O)N2CCNCC2)nn1 (stereo partly drawn)	-0.7	34.0	.	151.0*	-0.6	92.0	147.0	45.0	111.0
Cc1cc(N/N=C/c2cccc(F)c2)nc(NCc2ccccc2)n1	.	25.0	-0.1	140.0*	.	96.0	138.0	26.0	106.0
Cc1cc(Cl)ccc1NC(=S)N(CCCN1CCOCC1)Cc1cccs1	-0.2	0.0	-5.8	106.0	1.7	128.0*	108.0	3.0	105.0
CC1CCC(NC(=O)COC(=O)c2ccco2)CC1 (stereo not drawn)	.	.	0.1	.	.	.	.	.	.
COc1ccc(/C=N/N=C/c2ccc(OC)c(OC)c2)cc1OC	0.9	-5.0	0.2	98.0	0.1	99.0	.	.	.
COc1ccc(-c2nnn(Cc3ccccc3)n2)cc1OC	.	1.0	0.2	104.0	.	103.0	.	.	.
Fc1ccc(NC(=S)Nc2ccc(Cl)cc2)cc1	2.5	5.0	0.0	129.0	0.5	141.0*	99.0	-5.0	97.0
c1ccc(CSc2nnc3ccc(-c4ccncc4)nn23)nc1	1.2	2.0	0.1	103.0	-0.3	115.0	.	.	.
COc1ccc(NC(=O)c2[nH]c(C)c(C(C)=O)c2C)cc1S(=O)(=O)N1CCOCC1	5.7	0.0	-0.2	105.0	-0.2	129.0*	102.0	-3.0	103.0
O=C(Cn1cccc1C(=O)c1ccccc1)NCCN1CCCCCC1	0.1	25.0*	0.0	171.0*	0.0	115.0	157.0	30.0	104.0
COCCn1c(SCC(=O)NC(C)c2ccc(F)cc2)nc2ccccc21 (stereo not drawn)	.	-1.0	-0.1	99.0	.	100.0	.	.	.
CCOC(=O)c1c(C)[nH]c(C(=O)COC(=O)COc2ccccc2C=O)c1C	14.6	-2.0	-0.3	91.0	0.7	70.0*[inhibitor]	98.0	2.0	101.0
Nc1ccccc1SC1CC(=O)N(c2ccccc2Cl)C1=O (stereo not drawn)	.	-24.0	-0.2	59.0	.	49.0*[inhibitor]	101.0	7.0	102.0
SMILES	ABCG2 inh	MEKK2mut PB1 HTS	Efflux pump mplx	MEKK2 WT-MEK5	ABCB1 block	MEKK3 PB1 HTS	MEKK2wt confirm	MEKK2mut confirm	MEKK3 confirm
O=C(NCc1ccccc1Cl)c1ccc(S(=O)(=O)Nc2cccc(C(F)(F)F)c2)cc1	-4.5	-1.0	0.2	109.0	-0.1	99.0	.	.	.
O=C1NCN(c2ccccc2)C12CCN(CCCC(c1ccc(F)cc1)c1ccc(F)cc1)CC2	0.3	25.0*	0.2	207.0*	2.4	113.0	165.0	50.0	106.0
Cc1ccc2c(c1)C(=NC1CCCCC1)c1cc3ccccc3nc1-2	1.1	1.0	0.2	101.0	0.3	67.0*[inhibitor]	107.0	7.0	105.0
COc1cccc(NC(=O)c2cc3ccccc3oc2=O)c1	.	3.0	-0.1	103.0	.	106.0	.	.	.
Cc1ccc(NC(=O)C(=O)NCCOc2ccc(Cl)cc2)c(C)c1	-0.5	0.0	0.0	106.0	-0.2	128.0*	98.0	-1.0	102.0
COc1nc2c(c(-c3cc(Br)cs3)c1C#N)Cc1ccccc1-2	.	25.0	0.1	127.0	.	133.0*	98.0	-4.0	102.0
COc1ccc(-c2csc(N(C)C(=O)c3cccs3)n2)cc1	1.7	3.0	0.2	103.0	0.1	106.0	.	.	.
O=C(Cc1ccc(F)cc1)NCCS(=O)(=O)N1CCN(c2cccc(Cl)c2)CC1	.	.	0.2	.	.	.	.	.	.
Cc1ccc(N(C)C(=O)c2ccc(CNc3c(N4CCC(C)CC4)c(=O)c3=O)cc2)cc1	.	1.0	0.1	91.0	.	99.0	.	.	.
CCCCCCCCCCCCCCCC(=O)OC(CC(=O)O)C[N+](C)(C)C (stereo not drawn)	.	.	0.3	.	.	.	.	.	.
OCCN(CCO)CC(O)COc1ccc(C23CC4CC(CC(C4)C2)C3)cc1 (stereo not drawn)	0.1	3.0	-0.1	122.0	-0.1	132.0*	140.0	15.0	107.0
O=C(Nc1ccc(F)cc1)c1ccc(CSc2ccccc2)o1	-0.1	0.0	0.1	107.0	-0.1	145.0*	106.0	2.0	105.0
CC12CCC(C(=O)N(CC(O)CN3CCCCCC3)C1=O)C2(C)C (stereo not drawn)	6.1	0.0	-0.1	107.0	0.3	145.0*	94.0	-5.0	97.0
Nc1[nH]n(-c2ccccc2)c(=O)c1N=Nc1ccc2c(c1)OCCO2	1.3	-9.0	0.0	80.0	0.1	75.0*[inhibitor]	98.0	-2.0	103.0
